The record followed here is ChEMBL document CHEMBL4261628, “1H-pyrrolo[2,3-b]pyridine: A new scaffold for human neutrophil elastase (HNE) inhibitors” (Bioorg Med Chem, 2018).

Structures are written as SMILES. Active and inactive are the calls of the source. The calls are words filed in the database; no cut-off is given here.

One data set concerns the target T1, Neutrophil elastase (Homo sapiens) (UniProt P08246).
T1 sequence (whole entry): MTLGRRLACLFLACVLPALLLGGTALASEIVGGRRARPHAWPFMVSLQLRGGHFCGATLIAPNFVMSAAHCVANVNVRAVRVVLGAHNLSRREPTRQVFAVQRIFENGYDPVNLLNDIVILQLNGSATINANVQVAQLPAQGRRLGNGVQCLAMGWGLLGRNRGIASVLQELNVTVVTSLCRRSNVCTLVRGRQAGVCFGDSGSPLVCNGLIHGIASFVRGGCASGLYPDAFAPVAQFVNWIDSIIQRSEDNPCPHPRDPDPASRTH
Nature of the data set: Inhibition of human neutrophil elastase at 50 uM using N-methylsuccinyl-Ala-Ala-Pro-Val-7-amino-4-methylcoumarin as substrate measured every 30 secs for 10 mins by fluorescence assay. Summed up:
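HNE (20 mU/mL) in 200 mM Tris-HCl pH 7.5 with 0.01% BSA and 0.05% Tween-20. Compound from 5 mM DMSO stock, 1% DMSO final, tested up to 50 µM. Reaction started with 25 µM final substrate. Fluorescence read at ex 355/em 460 nm, 25 °C. No inhibition at 50 µM is reported as N.A.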
Turning to `N#Cc1cn(CC(=O)Nc2ccccc2)c2ncccc12`, the inhibition entry was “inactive”.

Consider `Cc1cccc(C(=O)n2cc(-c3ccsc3)c3cccnc32)c1`, for which the inhibition entry is “inactive”.

For `Cc1cccc(C(=O)n2ccc3cccnc32)c1`, the inhibition result was “inactive”.

For the compound `CCOC(=O)c1cn(CC(=O)Nc2ccccc2)c2ncccc12`, the inhibition result was “inactive”.

Take `Cn1cc(C(=O)Nc2ccccc2)c2cccnc21`: the inhibition result was “inactive”.

System in another data set: not listed separately
Nature of the data set: Half life in 0.05 M phosphate buffer of pH 7.3 at 25 degC by spectrophotometric analysis. In kind it is physicochemical.
With `Cc1ccc(C(=O)n2cc(C#N)c3cccnc32)cc1`, the half-life (as a rule, the time in which the quantity being followed falls by half) is 2.6 h.

As for `CCOC(=O)c1cn(C(=O)c2ccc(C)cc2)c2ncccc12`, the half-life was 4.3 h.

For the compound `Cc1cccc(C(=O)n2cc(C#N)c3cccnc32)c1`, the half-life is 1.9 h.

Take `CCCCC(=O)n1cc(C#N)c2cccnc21`: the half-life is 1.9 h.

In the case of `Cc1cccc(C(=O)n2cc(-c3nc(C)no3)c3cccnc32)c1`, the half-life is 2.4 h.

`Cc1cccc(C(=O)n2cc(C(=O)Nc3ccccc3)c3cccnc32)c1`: the half-life is 3.4 h.

As for `CCOC(=O)c1cn(C(=O)C2CC2)c2ncccc12`, the half-life was 14.4 h.

On to `N#Cc1cn(C(=O)C2CC2)c2ncccc12`, for which the half-life was 6.8 h.

`CCOC(=O)c1cn(C(=O)c2cccc(C)c2)c2ncccc12` gave a half-life of 3.5 h. This half-life lies about 1.9-fold lower than the previous one.

`Cc1cccc(C(=O)n2cc([N+](=O)[O-])c3cccnc32)c1` had a half-life of 0.4 h.
